According to ChEMBL document CHEMBL1127031, “Development of high-affinity 5-HT3 receptor antagonists. Structure-affinity relationships of novel 1,7-annelated indole derivatives” (J Med Chem, 1993):

Key:
[1] = target: T1, Serotonin 3 (5-HT3) receptor (Rattus norvegicus, UniProt P35563+Q9JJ16); assay: Displacement of [3H]GR-65630 binding to 5-hydroxytryptamine 3 receptor in rat brain cortical membranes; type: cell membranes, Membrane
T1 sequence (P35563 whole entry): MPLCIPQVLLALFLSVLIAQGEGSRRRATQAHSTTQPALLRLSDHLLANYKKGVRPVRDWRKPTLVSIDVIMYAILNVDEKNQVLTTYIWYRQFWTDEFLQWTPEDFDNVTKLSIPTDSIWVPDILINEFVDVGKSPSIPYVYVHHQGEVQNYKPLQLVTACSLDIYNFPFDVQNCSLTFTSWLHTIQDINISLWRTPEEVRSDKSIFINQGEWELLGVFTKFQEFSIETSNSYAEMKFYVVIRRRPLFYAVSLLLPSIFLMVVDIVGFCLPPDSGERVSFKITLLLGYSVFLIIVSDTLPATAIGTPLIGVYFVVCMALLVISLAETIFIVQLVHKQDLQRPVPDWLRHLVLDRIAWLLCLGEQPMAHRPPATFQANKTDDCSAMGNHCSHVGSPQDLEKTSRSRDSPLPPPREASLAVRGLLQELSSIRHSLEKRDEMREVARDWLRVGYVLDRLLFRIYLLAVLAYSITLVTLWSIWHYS
T1 sequence (Q9JJ16 whole entry): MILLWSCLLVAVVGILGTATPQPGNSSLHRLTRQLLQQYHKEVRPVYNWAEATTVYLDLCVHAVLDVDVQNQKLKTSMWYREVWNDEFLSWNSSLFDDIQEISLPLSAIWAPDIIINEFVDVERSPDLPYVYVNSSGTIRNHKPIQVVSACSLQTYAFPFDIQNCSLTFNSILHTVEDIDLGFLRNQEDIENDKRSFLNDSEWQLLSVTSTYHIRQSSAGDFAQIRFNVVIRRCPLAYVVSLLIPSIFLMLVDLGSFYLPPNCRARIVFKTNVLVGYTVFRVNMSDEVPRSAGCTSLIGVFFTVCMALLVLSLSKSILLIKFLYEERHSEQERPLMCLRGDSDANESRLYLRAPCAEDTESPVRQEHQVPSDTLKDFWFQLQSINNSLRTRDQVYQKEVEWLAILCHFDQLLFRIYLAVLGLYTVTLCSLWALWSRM
In short: (§1)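 Radioligand displacement on membrane preparations with glass-fibre filtration and liquid scintillation counting of tritium after overnight equilibration. Four to six test concentrations were used. IC50 came from log-probit linear regression. Ki = IC50/(1 + S/Kd), where S is the [3H]label concentration. Ki is the mean of at least three independent experiments run on different days with different membrane preparations.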

[2] = target: Thyrotropin-releasing hormone receptor (Rattus norvegicus, UniProt Q01717); assay: The binding affinity was measured on TRH receptor using [3H]- MeTRH as radioligand.
[3] = target: T2, Voltage-gated L-type calcium channel (Rattus norvegicus, UniProt P22002+Q02485+P27732); assay: Inhibition of [3H]nitrendipine binding to L-type calcium channel dihydropyridine site of rat brain
In short: (§2)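 Radioligand displacement on tissue membrane suspensions, with 4–6 concentrations of unlabeled test drug. Bound label was collected on GF/B glass-fibre filters, equilibrated overnight in scintillant, and counted for tritium. […] Ki = IC50/(1 + S/Kd), where S is the label concentration. Each value is the mean of ≥3 independent experiments on different days with different membrane preparations.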

Mu-type opioid receptor = Mu-type opioid receptor (Rattus norvegicus, UniProt P33535); assay: The binding affinity was measured on mu-opiate receptor using [3H]- naloxone as radioligand.
[4] = target: Glutamate receptor ionotropic, NMDA 2C (Rattus norvegicus, UniProt Q00961); assay: The binding affinity was measured on NMDA receptor using [3H]- CGS-19755 as radioligand.
Glutamate receptor ionotropic, NMDA 2C, sequence (Q00961 whole entry): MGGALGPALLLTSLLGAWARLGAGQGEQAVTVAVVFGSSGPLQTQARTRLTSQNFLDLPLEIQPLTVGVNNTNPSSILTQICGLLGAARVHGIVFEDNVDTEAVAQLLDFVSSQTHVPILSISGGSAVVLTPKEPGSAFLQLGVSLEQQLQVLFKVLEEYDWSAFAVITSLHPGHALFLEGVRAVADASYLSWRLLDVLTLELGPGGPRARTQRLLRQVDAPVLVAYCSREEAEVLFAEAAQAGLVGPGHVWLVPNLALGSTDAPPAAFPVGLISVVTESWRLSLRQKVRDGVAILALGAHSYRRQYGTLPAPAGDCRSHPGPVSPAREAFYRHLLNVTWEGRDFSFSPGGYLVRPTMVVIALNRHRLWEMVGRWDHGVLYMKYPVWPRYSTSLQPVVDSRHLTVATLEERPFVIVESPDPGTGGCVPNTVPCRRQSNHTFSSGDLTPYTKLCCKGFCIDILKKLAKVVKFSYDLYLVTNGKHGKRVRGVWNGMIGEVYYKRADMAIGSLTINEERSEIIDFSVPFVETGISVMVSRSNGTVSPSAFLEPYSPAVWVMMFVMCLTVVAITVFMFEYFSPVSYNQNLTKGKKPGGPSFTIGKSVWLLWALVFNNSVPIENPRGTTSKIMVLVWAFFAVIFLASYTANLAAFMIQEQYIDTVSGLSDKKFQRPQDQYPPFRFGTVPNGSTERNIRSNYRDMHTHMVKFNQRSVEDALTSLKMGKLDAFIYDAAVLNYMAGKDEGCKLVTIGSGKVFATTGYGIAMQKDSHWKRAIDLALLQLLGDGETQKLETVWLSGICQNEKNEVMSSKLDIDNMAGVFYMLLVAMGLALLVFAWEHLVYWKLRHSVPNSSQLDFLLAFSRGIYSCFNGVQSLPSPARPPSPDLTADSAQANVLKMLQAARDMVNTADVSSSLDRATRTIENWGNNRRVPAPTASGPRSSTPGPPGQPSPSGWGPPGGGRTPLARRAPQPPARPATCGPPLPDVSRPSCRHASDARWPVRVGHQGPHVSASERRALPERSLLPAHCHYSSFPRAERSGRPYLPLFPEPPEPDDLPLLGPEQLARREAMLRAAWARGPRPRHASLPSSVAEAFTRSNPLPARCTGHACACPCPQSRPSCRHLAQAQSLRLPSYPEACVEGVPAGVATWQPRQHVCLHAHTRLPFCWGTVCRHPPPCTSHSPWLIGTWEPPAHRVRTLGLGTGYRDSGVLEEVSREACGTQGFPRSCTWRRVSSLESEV

D(2) dopamine receptor = D(2) dopamine receptor (Rattus norvegicus, UniProt P61169); assay: The binding affinity was measured on dopamine receptor D2 using [3H]- spiperone as radioligand.
D(2) dopamine receptor, sequence (P61169 whole entry): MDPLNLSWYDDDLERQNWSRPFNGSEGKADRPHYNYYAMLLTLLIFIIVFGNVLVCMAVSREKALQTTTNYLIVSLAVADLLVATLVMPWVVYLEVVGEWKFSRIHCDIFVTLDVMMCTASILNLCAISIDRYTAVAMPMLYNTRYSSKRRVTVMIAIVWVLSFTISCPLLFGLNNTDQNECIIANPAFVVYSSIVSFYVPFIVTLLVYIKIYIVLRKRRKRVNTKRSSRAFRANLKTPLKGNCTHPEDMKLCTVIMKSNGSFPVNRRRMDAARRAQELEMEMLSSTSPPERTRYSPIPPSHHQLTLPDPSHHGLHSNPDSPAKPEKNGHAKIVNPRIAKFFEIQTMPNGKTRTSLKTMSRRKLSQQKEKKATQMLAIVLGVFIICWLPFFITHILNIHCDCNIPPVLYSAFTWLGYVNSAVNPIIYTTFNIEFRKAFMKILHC

[5] = target: Cholecystokinin receptor type A (Rattus norvegicus, UniProt P30551); assay: The binding affinity was measured on cholecystokinin type A receptor using [3H]- CCK-8 as radioligand.
Cholecystokinin receptor type A, sequence (P30551 whole entry): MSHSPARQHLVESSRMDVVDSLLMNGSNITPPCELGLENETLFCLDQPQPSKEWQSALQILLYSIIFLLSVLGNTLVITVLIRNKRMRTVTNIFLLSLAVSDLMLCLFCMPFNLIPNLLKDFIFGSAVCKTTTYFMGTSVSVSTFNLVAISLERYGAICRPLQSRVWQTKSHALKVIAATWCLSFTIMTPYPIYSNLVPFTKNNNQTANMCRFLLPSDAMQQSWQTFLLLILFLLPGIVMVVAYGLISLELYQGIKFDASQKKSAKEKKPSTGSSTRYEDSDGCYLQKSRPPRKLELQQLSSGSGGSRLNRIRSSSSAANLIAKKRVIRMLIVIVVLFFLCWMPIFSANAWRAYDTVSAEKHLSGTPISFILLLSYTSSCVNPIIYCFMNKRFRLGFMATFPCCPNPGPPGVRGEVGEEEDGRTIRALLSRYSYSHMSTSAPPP

[6] = The binding affinity was measured on glycine strych. ins receptor using [3H]- 5,7-diClkyn.acid as radioligand.; set-up: species or system Rattus norvegicus
Adrenergic receptor beta = Adrenergic receptor beta (Rattus norvegicus, UniProt P18090+P10608+P26255); assay: The binding affinity was measured on beta-1,2-adrenergic receptor using [3H]- DHA as radioligand.; type: protein assay
[7] = target: Kappa-type opioid receptor (Rattus norvegicus, UniProt P34975); assay: The binding affinity was measured on kappa-opiate receptor using [3H]- EKC as radioligand.
[8] = target: GABA-A receptor; anion channel; assay: Displacement of [3H]- Diazepam from rat GABA-A benzodiazepine receptor; type: protein-complex assay; in short: as §1
Cavia porcellus = species on record: Cavia porcellus; assay: The pA2 is the negative logarithm of the molar concentration of an antagonist which necessitates the doubling of the agonist dose to couteract the effect of that antagonist and restore the original response was measured in guinea pig isolated ileu m test.
[9] = target: Muscarinic acetylcholine receptor M2 (Rattus norvegicus, UniProt P10980); assay: The binding affinity was measured on muscarine M2 receptor using [3H]- N-Me-SCOPOL as radioligand.; in short: as §2
Muscarinic acetylcholine receptor M2, sequence (P10980 whole entry): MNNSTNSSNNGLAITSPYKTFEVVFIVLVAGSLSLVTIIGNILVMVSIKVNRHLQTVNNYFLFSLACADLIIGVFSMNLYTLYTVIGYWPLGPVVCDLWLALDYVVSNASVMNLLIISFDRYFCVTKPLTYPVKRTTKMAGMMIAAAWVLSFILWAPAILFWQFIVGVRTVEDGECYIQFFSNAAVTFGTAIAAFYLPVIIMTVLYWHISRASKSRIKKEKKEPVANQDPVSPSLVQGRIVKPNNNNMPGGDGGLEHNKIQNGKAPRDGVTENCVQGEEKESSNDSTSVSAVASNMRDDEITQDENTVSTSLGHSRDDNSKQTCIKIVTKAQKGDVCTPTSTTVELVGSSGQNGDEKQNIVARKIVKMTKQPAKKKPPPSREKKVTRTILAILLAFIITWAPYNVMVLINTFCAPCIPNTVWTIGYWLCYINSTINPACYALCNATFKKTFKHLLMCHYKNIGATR

[10] = target: Muscarinic acetylcholine receptor M3 (Rattus norvegicus, UniProt P08483); assay: The binding affinity was measured on muscarine M3 receptor using [3H]- N-Me-SCOPOL as radioligand.
D(3) dopamine receptor = D(3) dopamine receptor (Rattus norvegicus, UniProt P19020); assay: The binding affinity was measured on dopamine receptor D3 using [3H]- spiperone as radioligand.
D(3) dopamine receptor, sequence (P19020 whole entry): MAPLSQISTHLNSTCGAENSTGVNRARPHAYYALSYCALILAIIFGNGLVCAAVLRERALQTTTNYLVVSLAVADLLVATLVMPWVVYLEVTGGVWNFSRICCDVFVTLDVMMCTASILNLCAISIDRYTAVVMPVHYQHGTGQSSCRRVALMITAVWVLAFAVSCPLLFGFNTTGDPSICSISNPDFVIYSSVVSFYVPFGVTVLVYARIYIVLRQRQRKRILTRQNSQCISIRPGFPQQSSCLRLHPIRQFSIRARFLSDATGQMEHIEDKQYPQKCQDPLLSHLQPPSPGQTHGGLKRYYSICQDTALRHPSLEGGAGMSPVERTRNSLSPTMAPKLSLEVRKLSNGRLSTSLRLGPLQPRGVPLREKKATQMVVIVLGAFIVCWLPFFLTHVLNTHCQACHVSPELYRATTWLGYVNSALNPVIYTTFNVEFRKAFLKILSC

[11] = target: GABA-A receptor; anion channel; assay: Displacement of [3H]DH-muscimol from rat GABA-A receptor; type: protein-complex assay; in short: as §1
[12] = The binding affinity was measured on melatonin receptor using [3H]- 2-iodo-melat as radioligand.
Rattus norvegicus [13] = species on record: Rattus norvegicus; assay: The pA2 is the negative logarithm of the molar concentration of an antagonist which necessitates the doubling of the agonist dose to couteract the effect of that antagonist and restore the original response was measured in rat isolated vagus nerve test.; type: functional; conditions: read-out: pA2 (converted)
[14] = target: Delta-type opioid receptor (Rattus norvegicus, UniProt P33533); assay: The binding affinity was measured on delta-opiate receptor using [3H]- dadle as radioligand.
[15] = target: Gastrin/cholecystokinin type B receptor (Rattus norvegicus, UniProt P30553); assay: The binding affinity was measured on cholecystokinin type B receptor using [3H]- CCK-8 as radioligand.
Gastrin/cholecystokinin type B receptor, sequence (P30553 whole entry): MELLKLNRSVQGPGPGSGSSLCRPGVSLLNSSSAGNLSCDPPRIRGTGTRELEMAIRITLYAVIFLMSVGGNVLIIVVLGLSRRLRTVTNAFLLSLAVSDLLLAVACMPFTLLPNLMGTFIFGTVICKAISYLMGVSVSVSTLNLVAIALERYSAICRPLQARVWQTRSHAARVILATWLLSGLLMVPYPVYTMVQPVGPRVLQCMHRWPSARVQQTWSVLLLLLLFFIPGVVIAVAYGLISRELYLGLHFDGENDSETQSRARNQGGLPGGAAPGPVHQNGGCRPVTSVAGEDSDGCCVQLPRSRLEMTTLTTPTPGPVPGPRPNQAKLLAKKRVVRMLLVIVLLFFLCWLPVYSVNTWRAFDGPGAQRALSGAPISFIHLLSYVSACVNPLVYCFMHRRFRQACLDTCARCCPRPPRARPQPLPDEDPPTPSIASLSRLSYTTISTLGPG

[16] = target: Interleukin-6 receptor subunit alpha (Rattus norvegicus, UniProt P22273); assay: The binding affinity was measured on […] receptor using [3H]- IL-6 as radioligand.; in short: as §2
Interleukin-6 receptor subunit alpha, sequence (P22273 whole entry): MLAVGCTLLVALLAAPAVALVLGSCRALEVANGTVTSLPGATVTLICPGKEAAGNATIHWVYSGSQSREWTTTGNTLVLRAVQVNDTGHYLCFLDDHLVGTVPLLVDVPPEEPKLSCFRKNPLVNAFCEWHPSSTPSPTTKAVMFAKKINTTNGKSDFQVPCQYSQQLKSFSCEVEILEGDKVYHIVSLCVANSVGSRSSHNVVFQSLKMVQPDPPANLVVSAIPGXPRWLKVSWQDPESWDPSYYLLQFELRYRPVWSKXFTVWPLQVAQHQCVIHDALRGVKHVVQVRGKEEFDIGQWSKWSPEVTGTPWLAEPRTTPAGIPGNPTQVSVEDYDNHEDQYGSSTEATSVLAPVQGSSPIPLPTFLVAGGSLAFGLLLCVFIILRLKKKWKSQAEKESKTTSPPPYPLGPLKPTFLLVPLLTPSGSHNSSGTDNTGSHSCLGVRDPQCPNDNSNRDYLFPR

[17] = target: Alpha-2A adrenergic receptor (Rattus norvegicus, UniProt P22909); assay: The binding affinity was measured on alpha-2-adrenergic receptor using [3H]- clonidine as radioligand.
[18] = target: T2, Voltage-gated L-type calcium channel; assay: Inhibition of [3H]D-888 binding to L-type calcium channel verapamil site of rat brain; in short: as §2
[19] = target: Sigma non-opioid intracellular receptor 1 (Rattus norvegicus, UniProt Q9R0C9); assay: The binding affinity was measured on sigma receptor using [3H]- (+)-3-PPP as radioligand.
Sigma non-opioid intracellular receptor 1, sequence (Q9R0C9 whole entry): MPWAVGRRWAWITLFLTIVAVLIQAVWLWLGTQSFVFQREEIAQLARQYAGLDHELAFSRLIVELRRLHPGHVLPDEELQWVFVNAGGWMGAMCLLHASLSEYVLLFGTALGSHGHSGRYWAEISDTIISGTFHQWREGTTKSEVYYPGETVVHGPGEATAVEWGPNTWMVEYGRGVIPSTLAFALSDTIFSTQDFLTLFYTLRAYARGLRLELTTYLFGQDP

Mus musculus = species on record: Mus musculus; assay: Lowest effective dose affecting behavioral parameter in at least half of the animals.
Histamine H1 receptor = Histamine H1 receptor (Rattus norvegicus, UniProt P31390); assay: The binding affinity was measured on histamine H1 receptor using [3H]- mepyramine as radioligand.
Histamine H1 receptor, sequence (P31390 whole entry): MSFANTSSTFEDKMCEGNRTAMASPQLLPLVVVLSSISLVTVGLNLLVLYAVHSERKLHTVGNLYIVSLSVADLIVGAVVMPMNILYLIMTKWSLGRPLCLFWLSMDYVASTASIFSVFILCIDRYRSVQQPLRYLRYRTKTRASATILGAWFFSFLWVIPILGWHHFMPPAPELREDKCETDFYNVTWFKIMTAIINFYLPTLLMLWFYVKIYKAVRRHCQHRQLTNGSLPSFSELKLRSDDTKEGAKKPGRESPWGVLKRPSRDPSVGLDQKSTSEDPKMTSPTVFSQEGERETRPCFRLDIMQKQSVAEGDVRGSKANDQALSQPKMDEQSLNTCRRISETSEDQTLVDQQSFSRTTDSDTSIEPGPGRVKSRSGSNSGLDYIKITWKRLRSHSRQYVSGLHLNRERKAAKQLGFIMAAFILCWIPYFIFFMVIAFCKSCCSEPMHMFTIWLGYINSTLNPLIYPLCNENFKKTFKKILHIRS

D(1A) dopamine receptor = D(1A) dopamine receptor (Rattus norvegicus, UniProt P18901); assay: The binding affinity was measured on dopamine receptor D1 using [3H]- dopamine as radioligand.
[20] = The binding affinity was measured on Na+2(BTX)brain receptor using [3H]- batrachotox as radioligand.; set-up: species or system Rattus norvegicus
[21] = target: Muscarinic acetylcholine receptor M1 (Rattus norvegicus, UniProt P08482); assay: The binding affinity was measured on muscarine M1 receptor using [3H]- pirenzepine as radioligand.
Rattus norvegicus [22] = species on record: Rattus norvegicus; assay: Dose of antagonist which inhibits the by the 2-Me-5-HT induced slowing of the heart rate by 10 beats/5 s.; type: functional
In short: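 Von Bezold-Jarisch reflex test in unrestrained conscious rats, with the compound given orally. The bradycardia (slowing of heart rate) was induced by 2-Me-5-HT. The value is the antagonist dose that reduces this slowing by 10 beats/5 s.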

Histamine H3 receptor = Histamine H3 receptor (Rattus norvegicus, UniProt Q9QYN8); assay: The binding affinity was measured on histamine H3 receptor using [3H]- N-Me-histam as radioligand.
[23] = The binding affinity was measured on substance P as radioligand.; set-up: species or system Rattus norvegicus

Q: Which Ki [1] does the source give for `Cc1[nH]cnc1CCC(=O)c1cn(C)c2ccccc12` here?
A: 280 pM

Q: With `Cc1[nH]cnc1CCC(=O)c1cn2c3c(cccc13)CCCC2` as the compound, how does the Ki [1] read?
A: 330 pM

Q: With `Cc1nccn1C[C@H]1CCc2c(c3cccc4c3n2CCC4)C1=O` [CILANSETRON] as the compound, how does the Ki [2] read?
A: > 10 µM

Q: And the Ki [3]?
A: > 10 µM

Q: And the Ki (Mu-type opioid receptor)?
A: 8.5 µM

Q: What about the Ki [4] of the same compound?
A: > 10 µM

Q: And the Ki (D(2) dopamine receptor)?
A: > 10 µM

Q: And the Ki [5]?
A: > 10 µM

Q: What about the Ki [6] of the same compound?
A: > 10 µM

Q: What about the Ki (Adrenergic receptor beta) of the same compound?
A: > 10 µM

Q: And the Ki [7]?
A: > 10 µM

Q: What about the Ki [8] of the same compound?
A: > 10 µM

Q: And the Kb (Cavia porcellus)?
A: 0.0158 µM

Q: What about the Ki [9] of the same compound?
A: > 10 µM

Q: What about the Ki [10] of the same compound?
A: > 10 µM

Q: And the Ki (D(3) dopamine receptor)?
A: > 10 µM

Q: And the Ki [11]?
A: > 10 µM

Q: And the Ki [12]?
A: > 10 µM

Q: And the Kb (Rattus norvegicus [13])?
A: 0.000115 µM

Q: And the Ki [14]?
A: > 10 µM

Q: What about the Ki [15] of the same compound?
A: > 10 µM

Q: What about the Ki [16] of the same compound?
A: > 10 µM

Q: And the Ki [17]?
A: > 10 µM

Q: And the Ki [18]?
A: 5.4 µM

Q: What about the Ki [19] of the same compound?
A: 0.34 µM

Q: And the LED (Mus musculus)?
A: 30 mg/kg

Q: What about the Ki (Histamine H1 receptor) of the same compound?
A: 6.5 µM

Q: And the Ki (D(1A) dopamine receptor)?
A: > 10 µM

Q: And the Ki [20]?
A: > 10 µM

Q: And the Ki [21]?
A: 0.91 µM

Q: What about the ED10 (Rattus norvegicus [22]) of the same compound?
A: 0.026 mg/kg

Q: And the Ki (Histamine H3 receptor)?
A: > 10 µM

Q: And the Ki [23]?
A: > 10 µM

Q: With `Cc1nccn1CC1CCc2c(c3cccc4c3n2CCS4)C1=O` (racemic) as the compound, how does the Ki [1] read?
A: 770 pM

Q: For `Cc1nccn1CC1CCc2c(c3cccc4c3n2CCCC4)C1=O` (single isomer, unassigned; (+)), which Ki [1] is on record?
A: 930 pM

Q: For `Cc1nccn1CC1CCc2c(c3cccc4c3n2CCCC4)C1=O` (single isomer, unassigned; (-)), which Ki [1] is on record?
A: 640 pM

Q: For `Cc1nccn1CC1CCc2c(c3cccc4c3n2CCCC4)C1=O` (racemic), which Ki [1] is on record?
A: 750 pM

Q: Which Ki [1] does the source give for `Cc1nc[nH]c1CCC(=O)c1cn2c3c(cccc13)SCC2` here?
A: 190 pM

Q: With `Cc1nccn1CC1CCc2c(c3cccc4c3n2CCO4)C1=O` (racemic) as the compound, how does the Ki [1] read?
A: 1300 pM

Q: With `Cc1nccn1CC1CCc2c(c3cccc4c3n2CC4)C1=O` (racemic) as the compound, how does the Ki [1] read?
A: 230 pM

Q: Which results are given for `Cc1nccn1CC1CCc2c(c3ccccc3n2C)C1=O` (stereo not drawn) [ONDANSETRON]?
A: Ki [2]: > 10 µM; Ki [3]: > 10 µM; Ki (Mu-type opioid receptor): 2.9 µM; Ki [4]: > 10 µM; Ki (D(2) dopamine receptor): > 10 µM; Ki [5]: > 10 µM; Ki [6]: > 10 µM; Ki (Adrenergic receptor beta): > 10 µM; Ki [7]: > 10 µM; Ki [8]: > 10 µM; Kb (Cavia porcellus): 0.158 µM; Ki [9]: > 10 µM; Ki [10]: > 10 µM; Ki (D(3) dopamine receptor): > 10 µM; Ki [11]: > 10 µM; Ki [12]: > 10 µM; Kb (Rattus norvegicus [13]): 0.00102 µM; Ki [14]: > 10 µM; Ki [15]: > 10 µM; Ki [16]: > 10 µM; Ki [17]: > 10 µM; Ki [18]: > 10 µM; Ki [19]: 0.68 µM; LED (Mus musculus): 3 mg/kg; Ki (Histamine H1 receptor): > 10 µM; Ki (D(1A) dopamine receptor): > 10 µM; Ki [20]: > 10 µM; Ki [21]: 5.1 µM; ED10 (Rattus norvegicus [22]): 0.165 mg/kg; Ki (Histamine H3 receptor): > 10 µM; Ki [23]: > 10 µM

Q: Which Ki [1] does the source give for `Cc1nccn1CC1CCc2c(c3cccc4c3n2CCCCC4)C1=O` (racemic) here?
A: 1100 pM

Q: With `Cc1[nH]cnc1CCC(=O)c1cn2c3c(cccc13)CCC2` as the compound, how does the Ki [1] read?
A: 75 pM
